ChEMBL document CHEMBL4706553, “Discovery of potent small molecule PROTACs targeting mutant EGFR” (Eur J Med Chem, 2020)
Calls of active or inactive are those of the source.

What was measured:
[1] = tested on: HepG2; test: Antiproliferative activity against human HepG2 cells expressing VEGFR2 assessed as cell growth inhibition measured after 72 hrs by MTT assay; type: functional, cell-based; details: HepG2, 72 h
Outline: (§1)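 Cells were seeded at 3000–8000/well and allowed 24 h, then exposed to serial compound concentrations for 72 h. MTT (5 mg/mL stock in PBS) was added for 4 h, supernatant removed and DMSO added. IC50, defined as 50% growth inhibition, was derived by nonlinear regression (log inhibitor vs response).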

[2] = tested on: Protein cereblon/Epidermal growth factor receptor (Homo sapiens), P00533+Q96SW2 [UNDEFINED MUTATION]; test: Protac activity at CRBN/EGFR del19 mutant in human HCC827 cells assessed as induction of EGFR degradation at 333 nM measured after 24 hrs by Western blot analysis; type: cell-based
Outline: (§2)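 HCC827 cells seeded at 0.5–1 × 10⁶ per well, grown 24 h, then treated at the stated concentrations for 24 h. EGFR^del19 level by Western blot with anti-EGFR antibody and β-actin loading control.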

[3] = tested on: Protein cereblon/Epidermal growth factor receptor (Homo sapiens), P00533+Q96SW2 [UNDEFINED MUTATION]; test: Protac activity at CRBN/EGFR del19 mutant in human HCC827 cells assessed as induction of EGFR degradation at 33 nM measured after 24 hrs by Western blot analysis; type: cell-based; outline: as §2
[4] = tested on: NCI-H1975; test: Antiproliferative activity against human H1975 cells expressing EGFR L858R/T790M mutant assessed as cell growth inhibition measured after 72 hrs by MTT assay; type: functional, cell-based; details: NCI-H1975, 72 h
Outline: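 MTT assay on H1975 cells grown in RPMI-1640 with 10% heat-inactivated FBS and 1% penicillin-streptomycin at 37 °C and 5% CO₂. Cells were seeded at 3000–8000 per well and left 24 h, then exposed to a concentration series for 72 h. MTT (5 mg/mL stock in PBS) was added for 4 h, supernatant removed and formazan dissolved in DMSO. IC50 was fitted by nonlinear regression (log inhibitor vs response).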

[5] = tested on: HCC827; test: Antiproliferative activity against human HCC827 cells expressing EGFR del19 mutant assessed as cell growth inhibition measured after 72 hrs by MTT assay; type: functional, cell-based; details: HCC827, 72 h
Outline: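 HCC827 cells were kept in RPMI-1640 with 10% heat-inactivated FBS, 1% sodium pyruvate, 1% glutamine and 1% penicillin-streptomycin at 37 °C and 5% CO₂, seeded at 3000–8000/well and rested 24 h. Compounds were applied as a concentration series for 72 h. MTT (5 mg/mL stock in PBS) was given for 4 h, then medium was removed and DMSO added. IC50 came from nonlinear regression (log inhibitor vs response).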

[6] = tested on: A-431; test: Antiproliferative activity against human A431 cells expressing wild type EGFR assessed as cell growth inhibition measured after 72 hrs by MTT assay; type: functional, cell-based; details: A-431, 72 h; outline: as §1
[7] = tested on: von Hippel-Lindau disease tumor suppressor/Epidermal growth factor receptor (Homo sapiens), P00533+P40337 [L858R,T790M]; test: Protac activity at VHL/EGFR L858R/T790M mutant in human H1975 cells assessed as maximal induction of degradation of EGFR incubated for 48 hrs by Western blot analysis relative to control; type: cell-based; details: NCI-H1975
Outline: (§3)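 H1975 cells exposed to the stated concentrations for 48 h. EGFR by Western blot; n = 3. DC₅₀ by nonlinear regression, log(inhibitor) vs response.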

[8] = tested on: von Hippel-Lindau disease tumor suppressor/Epidermal growth factor receptor (Homo sapiens), P00533+P40337 [UNDEFINED MUTATION]; test: Protac activity at VHL/EGFR del19 mutant in human HCC827 cells assessed as induction of EGFR degradation at 33 nM measured after 24 hrs by Western blot analysis; type: cell-based; outline: as §2
[9] = target: von Hippel-Lindau disease tumor suppressor/Epidermal growth factor receptor (Homo sapiens, UniProt P00533+P40337); test: Protac activity at VHL/EGFR del19 mutant in human HCC827 cells assessed as induction of EGFR degradation measured after 48 hrs by Western blot analysis; type: cell-based
Outline: (§4)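 HCC827 cells seeded at 0.5–1 × 10⁶ per well, then treated at the stated concentrations for 48 h. EGFR by Western blot; n = 3. DC₅₀ (concentration giving 50% EGFR loss) by nonlinear regression, log(inhibitor) vs response.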

[10] = tested on: von Hippel-Lindau disease tumor suppressor/Epidermal growth factor receptor (Homo sapiens), P00533+P40337 [L858R,T790M]; test: Protac activity at VHL/EGFR L858R/T790M mutant in human H1975 cells assessed as induction of degradation of EGFR at 333 nM incubated for 48 hrs measured after compound wash-out for 48 hrs by Western blot analysis; type: cell-based; details: NCI-H1975
Outline: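 H1975 cells (RPMI-1640, 10% heat-inactivated FBS) exposed to 333 nM for 48 h. Medium then replaced with compound-free medium, and lysates collected at the stated times. EGFR read by Western blot; n = 2.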

[11] = tested on: von Hippel-Lindau disease tumor suppressor/Epidermal growth factor receptor (Homo sapiens), P00533+P40337 [UNDEFINED MUTATION]; test: Protac activity at VHL/EGFR del19 mutant in human HCC827 cells assessed as induction of EGFR degradation at 33 nM by Western blot analysis; type: cell-based; details: time 12-72 hrs, TDE = time-dependent effect
Outline: (§5)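 Time course in HCC827 cells at 33 nM, with protein harvested at each stated time point. EGFR^del19 detected by Western blot.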

[12] = tested on: von Hippel-Lindau disease tumor suppressor/Epidermal growth factor receptor (Homo sapiens), P00533+P40337 [UNDEFINED MUTATION]; test: Protac activity at VHL/EGFR del19 mutant in human HCC827 cells assessed as induction of EGFR degradation at 333 nM measured after 24 hrs by Western blot analysis; type: cell-based; outline: as §2
[13] = tested on: von Hippel-Lindau disease tumor suppressor/Epidermal growth factor receptor (Homo sapiens), P00533+P40337 [UNDEFINED MUTATION]; test: Protac activity at VHL/EGFR del19 mutant in human HCC827 cells assessed as maximal induction of EGFR degradation at 33 nM measured after 48 hrs by Western blot analysis; type: cell-based; outline: as §4
[14] = tested on: von Hippel-Lindau disease tumor suppressor/Epidermal growth factor receptor (Homo sapiens), P00533+P40337 [UNDEFINED MUTATION]; test: Protac activity at VHL/EGFR del19 mutant in human HCC827 cells assessed as induction of EGFR degradation at 33 nM incubated for 24 hrs measured following drug wash-out for 24 hrs by Western blot analysis; type: cell-based
Outline: (§6)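 HCC827 cells (RPMI-1640, 10% heat-inactivated FBS, 1% sodium pyruvate, 1% glutamine, 37 °C, 5% CO₂) treated at 33 nM for 24 h. Medium then replaced with compound-free medium, and protein harvested at the stated times. EGFR read by Western blot; n = 2.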

[15] = target: von Hippel-Lindau disease tumor suppressor/Epidermal growth factor receptor (Homo sapiens, UniProt P00533+P40337, T790M/L858R); test: Protac activity at VHL/EGFR L858R/T790M mutant in human H1975 cells assessed as induction of degradation of EGFR incubated for 48 hrs by Western blot analysis; type: cell-based; details: nci-h1975; outline: as §3
[16] = tested on: Protein cereblon/Epidermal growth factor receptor (Homo sapiens), P00533+Q96SW2 [UNDEFINED MUTATION]; test: Protac activity at CRBN/EGFR del19 mutant in human HCC827 cells assessed as induction of EGFR degradation at 0.033 uM pretreated with ubiquitination inhibitor, MLN4924 for 2 hrs followed by incubation with compound for 24 hrs by Western blot analysis; type: cell-based
[17] = target: T1, Protein cereblon/Epidermal growth factor receptor (Homo sapiens, UniProt P00533+Q96SW2); test: Protac activity at CRBN/EGFR del19 mutant in human HCC827 cells assessed as induction of EGFR degradation measured after 48 hrs by Western blot analysis; type: cell-based; outline: as §4
[18] = tested on: Protein cereblon/Epidermal growth factor receptor (Homo sapiens), P00533+Q96SW2 [UNDEFINED MUTATION]; test: Protac activity at CRBN/EGFR del19 mutant in human HCC827 cells assessed as induction of EGFR degradation at 0.033 uM pretreated with EGFR inhibitor, F for 2 hrs followed by incubation with compound for 24 hrs by Western blot analysis; type: cell-based
[19] = tested on: Protein cereblon/Epidermal growth factor receptor (Homo sapiens), P00533+Q96SW2 [UNDEFINED MUTATION]; test: Protac activity at CRBN/EGFR del19 mutant in human HCC827 cells assessed as induction of EGFR degradation at 33 nM by Western blot analysis; type: cell-based; details: time 12-72 hrs, TDE = time-dependent effect; outline: as §5
[20] = tested on: Protein cereblon/Epidermal growth factor receptor (Homo sapiens), P00533+Q96SW2 [UNDEFINED MUTATION]; test: Protac activity at CRBN/EGFR del19 mutant in human HCC827 cells assessed as induction of EGFR degradation at 0.033 uM pretreated with autophagy inhibitor, chloroquine for 2 hrs followed by incubation with compound for 24 hrs by Western blot analysis; type: cell-based
[21] = target: T1, Protein cereblon/Epidermal growth factor receptor; test: Protac activity at CRBN/EGFR in human A431 cells assessed as induction of degradation of EGFR at 0.1 to 3.3 uM incubated for 48 hrs by Western blot analysis; type: cell-based; details: A-431, dose 0.1-3.3 µM
[22] = tested on: Protein cereblon/Epidermal growth factor receptor (Homo sapiens), P00533+Q96SW2 [UNDEFINED MUTATION]; test: Protac activity at CRBN/EGFR del19 mutant in human HCC827 cells assessed as induction of EGFR degradation at 0.033 uM pretreated with proteasome inhibitor, MG132 for 2 hrs followed by incubation with compound for 24 hrs by Western blot analysis; type: cell-based
[23] = tested on: Protein cereblon/Epidermal growth factor receptor (Homo sapiens), P00533+Q96SW2 [UNDEFINED MUTATION]; test: Protac activity at CRBN/EGFR del19 mutant in human HCC827 cells assessed as induction of EGFR degradation at 33 nM incubated for 24 hrs measured following compound wash-out for 24 to 48 hrs by Western blot analysis; type: cell-based; outline: as §6
[24] = tested on: Protein cereblon/Epidermal growth factor receptor (Homo sapiens), P00533+Q96SW2 [UNDEFINED MUTATION]; test: Protac activity at CRBN/EGFR del19 mutant in human HCC827 cells assessed as induction of EGFR degradation at 0.033 uM pretreated with CRBN ligand, lenalidomide for 2 hrs followed by incubation with compound for 24 hrs by Western blot analysis; type: cell-based
[25] = tested on: Protein cereblon/Epidermal growth factor receptor (Homo sapiens), P00533+Q96SW2 [UNDEFINED MUTATION]; test: Protac activity at CRBN/EGFR del19 mutant in human HCC827 cells assessed as maximal induction of EGFR degradation at 33 nM measured after 48 hrs by Western blot analysis; type: cell-based; outline: as §4

## O=C1CCC(N2Cc3c(NC(=O)CCCCCCN4CCN(c5ccc(Nc6ncc7nc(Nc8ccccc8)n(C8CCCC8)c7n6)cc5)CC4)cccc3C2=O)C(=O)N1 (stereo not given)
[1]
  IC50: > 5000 nM
[2]
  Activity: inactive
[3]
  Activity: Active
[4]
  IC50: 9300 nM
[5]
  IC50: 1.41 nM
[6]
  IC50: 220 nM

## Cc1ncsc1-c1ccc(CNC(=O)[C@@H]2C[C@@H](O)CN2C(=O)[C@@H](NC(=O)CCCCCCCN2CCN(c3ccc(Nc4ncc5nc(Nc6ccccc6)n(C6CCCC6)c5n4)cc3)CC2)C(C)(C)C)cc1
[7]
  Emax: 80.3%
[8]
  Activity: Active
[1]
  IC50: > 5000 nM
[9]
  DC50: 3.54 nM
[4]
  IC50: 970 nM
[5]
  IC50: 0.76 nM
[10]
  Activity: Active
[6]
  IC50: 330 nM
[11]
  Activity: Tde
[12]
  Activity: inactive
[13]
  Emax: 74.8%
[14]
  Activity: Active
[15]
  DC50: 151 nM

## CN(CCOCCOCCOCCN1CCN(c2ccc(Nc3ncc4nc(Nc5ccccc5)n(C5CCCC5)c4n3)cc2)CC1)CC(=O)Nc1cccc2c1CN(C1CCC(=O)NC1=O)C2=O (stereo not given)
[16]
  Activity: inactive
[17]
  DC50: 1.91 nM
[1]
  IC50: > 5000 nM
[18]
  Activity: inactive
[19]
  Activity: Tde
[2]
  Activity: inactive
[20]
  Activity: inactive
[21]
  Activity: inactive
[22]
  Activity: Active
[3]
  Activity: Active
[4]
  IC50: 3180 nM
[23]
  Activity: inactive
[24]
  Activity: inactive
[5]
  IC50: 2 nM
[6]
  IC50: 1860 nM
[25]
  Emax: 82%
